TRPC6 act: mouse TRPC6 channel activators, primary screen, cell-based, HEK293, membrane potential dye; Short transient receptor potential channel 6 (Mus musculus), Q61143; 0.13% of 310,000 active; B-score at 10 µM; HEK293-TRPC6 membrane potential dye fluorescence; active compounds read high; AID 2550, 2010;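 active = B-score of the integrated fluorescence ratio above library mean plus 3 SD, and starting fluorescence ratio within library mean plus 5 SD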;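 note: higher score means more depolarization so channel activation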
Target sequence (Q61143 whole entry, looked up): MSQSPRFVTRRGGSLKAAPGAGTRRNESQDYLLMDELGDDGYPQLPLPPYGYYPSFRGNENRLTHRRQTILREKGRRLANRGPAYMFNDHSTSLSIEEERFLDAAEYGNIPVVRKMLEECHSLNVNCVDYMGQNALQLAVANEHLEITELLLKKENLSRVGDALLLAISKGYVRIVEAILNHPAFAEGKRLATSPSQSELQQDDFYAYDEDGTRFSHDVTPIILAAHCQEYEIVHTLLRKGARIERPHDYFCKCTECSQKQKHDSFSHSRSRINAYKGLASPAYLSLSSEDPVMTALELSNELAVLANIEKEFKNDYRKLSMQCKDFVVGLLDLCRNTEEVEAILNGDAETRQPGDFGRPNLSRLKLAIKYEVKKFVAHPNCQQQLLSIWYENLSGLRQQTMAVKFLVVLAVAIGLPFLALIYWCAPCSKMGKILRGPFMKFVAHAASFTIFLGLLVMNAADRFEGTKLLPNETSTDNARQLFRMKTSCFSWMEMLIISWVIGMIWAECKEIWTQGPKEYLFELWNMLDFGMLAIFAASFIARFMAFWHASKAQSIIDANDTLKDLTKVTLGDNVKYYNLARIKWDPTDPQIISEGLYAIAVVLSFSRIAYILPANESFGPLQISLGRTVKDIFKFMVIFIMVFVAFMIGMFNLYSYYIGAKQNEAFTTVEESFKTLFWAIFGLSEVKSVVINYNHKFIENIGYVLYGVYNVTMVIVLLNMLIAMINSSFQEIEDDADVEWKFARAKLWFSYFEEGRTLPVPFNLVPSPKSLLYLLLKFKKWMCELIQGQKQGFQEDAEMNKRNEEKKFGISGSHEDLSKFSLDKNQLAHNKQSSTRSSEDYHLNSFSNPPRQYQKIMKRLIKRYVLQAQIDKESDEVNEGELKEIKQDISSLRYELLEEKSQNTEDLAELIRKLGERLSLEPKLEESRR
TRPC4 agonist: activators of mouse TRPC4 channel, primary screen, Fluo4 calcium, HEK293 TRPC4beta/mu-opioid cells; 0.49% of 310,000 active; Fluo4 calcium fluorescence; active compounds read high; AID 2237, 2010; B-score at 10 µM;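 active = B-score above 5 SD of library B-scores, and initial fluorescence ratio not above library mean plus 5 SD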;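 note: positive B-score marks a calcium rise read as TRPC4 activation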
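System: HEK293 cells stably co-expressing mouse TRPC4beta and mu-opioid receptor; Schedule: Fluo4 dye loading 45 min at room temperature, 110 s recording; Detection: Fluo4 fluorescence, kinetic; Evaluation: B-scored integrated calcium fluorescence ratio; Controls: buffer (low) and maximal DAMGO (high).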
TRPC4 PAM: positive allosteric modulators of TRPC4, primary screen, cell-based, mouse TRPC4beta, HEK293 mu-opioid, Fluo-4 calcium; Short transient receptor potential channel 4 (Mus musculus), Q9QUQ5; DAMGO EC20, Fluo-4 Ca2+ flux; active compounds read high; B-score at 10 µM; 0.42% of 310,000 active; AID 2227, 2009;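 active = B-score of calcium response area above 5 SD of library B-scores, with initial fluorescence ratio within 5 SD of library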;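 note: B-score of integrated fluorescence ratio over time as area under calcium response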
Kir21 inh: inhibitors of mouse Kir2.1 inward-rectifier potassium channel. 0.85% of 310,000 active. B-score at 10 µM. Inward rectifier potassium channel 2 (Mus musculus), P35561. AID 1672, 2009. HEK293-Kir2.1, FluxOR thallium flux fluorescence; active compounds read low;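 active = fluorescence ratio B-score at or below minus 3 SD of library scores, with starting-brightness B-score within 2 SD, cut at about -4.2 in these data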;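 note: channel flux triggered by added potassium and thallium sulfate stimulus; B-score of peak minus minimum fluorescence over baseline after thallium stimulus; more negative B-score means stronger Kir2.1 block with less thallium influx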
TRPC4 inh: inhibitors of mouse TRPC4 channel, primary screen, Fluo4 calcium, HEK293 TRPC4beta/mu-opioid cells; B-score at 10 µM; 0.39% of 300,000 active; DAMGO-evoked Fluo4 calcium flux; active compounds read low;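 active = B-score over 3 SD under the library average, no early fluorescence shift, positive overall ratio signal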
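Assay system: TRPC4beta/mu-opioid receptor HEK293 cell line; compound dosing: single concentration per test compound; detection: Fluo4 Ca2+ flux fluorescence; evaluation: per-well B score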
TRPC6 inhibitor: mouse TRPC6 channel inhibitors, primary screen, cell-based, HEK293, membrane potential dye. Short transient receptor potential channel 6 (Mus musculus), Q61143. ACh-evoked depolarization; active compounds read low. B-score at 10 µM. 1.1% of 310,000 active. AID 2553, 2010;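 active = B-score under library mean minus 3 SD, initial fluorescence not abnormally high, positive integrated signal ratio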;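 note: B-score derived from integrated fluorescence ratio over the kinetic read; more negative B-score means stronger inhibition of depolarization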
* = called active by the depositor. Shown are actives, neighbours in structure and some others; about 2.9% of the full set was active somewhere.

Screening COCCN(C(=O)c1csnn1)C(C(=O)NC1CCCCC1)c1ccccc1 (stereo not given) returned TRPC6 act inactive, TRPC4 agonist inactive, TRPC4 PAM inactive, Kir21 inh -0.2, TRPC4 inh inactive and TRPC6 inhibitor inactive.
Screening COc1ccccc1OCC(=O)NC1CCCc2ccccc21 (stereo not given) returned TRPC6 act inactive, TRPC4 agonist inactive, TRPC4 PAM inactive, Kir21 inh -4.9*, TRPC4 inh inactive and TRPC6 inhibitor inactive.
For CCNc1nc(NCC)n2c(SCC(=O)c3ccccc3F)nnc2n1 the results were TRPC6 act inactive, TRPC4 agonist inactive, TRPC4 PAM inactive, Kir21 inh -0.76, TRPC4 inh inactive and TRPC6 inhibitor inactive.
For Cc1oc2c(c1C(=O)c1ccccc1)C(=O)C(=O)c1ccccc1-2 the results were TRPC6 act inactive, TRPC4 agonist inactive, TRPC4 PAM inactive, Kir21 inh -2.8, TRPC4 inh -6* and TRPC6 inhibitor inactive.
For Cc1ccccc1C(=O)NC(=S)NC1CCSC1=O (stereo not given) the results were TRPC6 act inactive, TRPC4 agonist inactive, TRPC4 PAM inactive, Kir21 inh 0.84, TRPC4 inh inactive and TRPC6 inhibitor inactive.
`O=C(N/N=C/c1ccccc1F)NC1CCCCC1` gave TRPC6 act inactive, TRPC4 agonist 177*, TRPC4 PAM 21*, Kir21 inh -1.6, TRPC4 inh inactive and TRPC6 inhibitor inactive.
O=C(NN1CC(C(=O)OCc2ccc(Br)cc2)CC1=O)c1ccccc1 (stereo not given) was read as TRPC6 act inactive, TRPC4 agonist inactive, TRPC4 PAM inactive, Kir21 inh 0.93, TRPC4 inh inactive and TRPC6 inhibitor inactive.
O=C(CNc1cccc(S(=O)(=O)N2CCOCC2)c1)N1CCc2ccccc21 was read as TRPC6 act inactive, TRPC4 agonist inactive, TRPC4 PAM inactive, Kir21 inh -0.74, TRPC4 inh inactive and TRPC6 inhibitor inactive.
`N=c1n(Cc2ccccc2)c2ccccc2n1CC(O)COc1ccc(Cl)cc1Cl` (stereo not given) gave TRPC6 act inactive, TRPC4 agonist inactive, TRPC4 PAM 12*, Kir21 inh -4.2, TRPC4 inh inactive and TRPC6 inhibitor inactive.
CCc1ccc(C2C(C#N)=C(N)C(C#N)(C#N)C3=CCC(C(C)(C)C)CC32)cc1 (stereo not given) was read as TRPC6 act inactive, TRPC4 agonist inactive, TRPC4 PAM inactive, Kir21 inh -6.6*, TRPC4 inh inactive and TRPC6 inhibitor inactive.
Screening CCCc1cc(=O)oc2c3c(cc(OCC(=O)NCCN4CCOCC4)c12)OC(C)(C)CC3 returned TRPC6 act inactive, TRPC4 agonist inactive, TRPC4 PAM inactive, Kir21 inh -0.1, TRPC4 inh inactive and TRPC6 inhibitor inactive.
`CCN(CC)CCNC(=O)c1cn(CC)c2ccc(S(=O)(=O)N3CCOCC3)cc2c1=O` gave TRPC6 act inactive, TRPC4 agonist inactive, TRPC4 PAM inactive, Kir21 inh 0.62, TRPC4 inh inactive and TRPC6 inhibitor inactive.
CCCN(CCC)CCCNC(=O)c1cc2cc3ccc(Cl)cc3nc2o1 was read as TRPC6 act inactive, TRPC4 agonist 53*, TRPC4 PAM inactive, Kir21 inh 0.69, TRPC4 inh inactive and TRPC6 inhibitor inactive.
For Nc1nnc(SCC(=O)Nc2ccc(Cl)c(C(=O)O)c2)s1 the results were TRPC6 act inactive, TRPC4 agonist inactive, TRPC4 PAM inactive, Kir21 inh 0.82, TRPC4 inh inactive and TRPC6 inhibitor inactive.
Screening S=C(NCCN1CCOCC1)Nc1ccccc1Cl returned TRPC6 act inactive, TRPC4 agonist inactive, TRPC4 PAM inactive, Kir21 inh 0.66, TRPC4 inh inactive and TRPC6 inhibitor inactive.
Cc1cccc(C)c1NC(=S)N(C)CCc1ccccn1 was read as TRPC6 act inactive, TRPC4 agonist inactive, TRPC4 PAM inactive, Kir21 inh 0.65, TRPC4 inh inactive and TRPC6 inhibitor inactive.
`COCc1[nH]nc2c1C(c1ccccc1Cl)C(C#N)=C(N)O2` (stereo not given) gave TRPC6 act inactive, TRPC4 agonist inactive, TRPC4 PAM inactive, Kir21 inh 1.6, TRPC4 inh inactive and TRPC6 inhibitor inactive.
Screening Cc1nn(C(=O)c2cccc([N+](=O)[O-])c2)c(C)c1Sc1ccccc1 returned TRPC6 act inactive, TRPC4 agonist inactive, TRPC4 PAM inactive, Kir21 inh -4.3*, TRPC4 inh -6* and TRPC6 inhibitor inactive.
For O=C(Oc1ccc(=O)n(-c2ccccc2)n1)c1ccc(Cl)cc1 the results were TRPC6 act inactive, TRPC4 agonist inactive, TRPC4 PAM inactive, Kir21 inh -4.3*, TRPC4 inh inactive and TRPC6 inhibitor inactive.
`COc1ccc(-c2csc(NC(=O)C3COc4ccccc4O3)n2)cc1OC` (stereo not given) gave TRPC6 act inactive, TRPC4 agonist inactive, TRPC4 PAM inactive, Kir21 inh 0.01, TRPC4 inh inactive and TRPC6 inhibitor inactive.
Screening CC(NC(=O)c1cccs1)C(c1cccs1)N1CCN(c2ccccc2)CC1 (stereo not given) returned TRPC6 act inactive, TRPC4 agonist inactive, TRPC4 PAM inactive, Kir21 inh 1.2, TRPC4 inh inactive and TRPC6 inhibitor inactive.
For O=[N+]([O-])c1c(Nc2ccccc2O)cc(Cl)c2nonc12 the results were TRPC6 act inactive, TRPC4 agonist inactive, TRPC4 PAM inactive, Kir21 inh -7.2*, TRPC4 inh inactive and TRPC6 inhibitor inactive.
`CC(C)C1=Nc2cccc3cccc(c23)N1` gave TRPC6 act inactive, TRPC4 agonist inactive, TRPC4 PAM inactive, Kir21 inh -0.73, TRPC4 inh -6* and TRPC6 inhibitor inactive.
For Cc1ccccc1C(=O)NNC(=S)NC(=O)c1cccs1 the results were TRPC6 act inactive, TRPC4 agonist 159*, TRPC4 PAM inactive, Kir21 inh -0.2, TRPC4 inh inactive and TRPC6 inhibitor inactive.
Screening O=C(Nc1ccc(C2=NCCN2)cc1)c1ccc(Cl)c(C(=O)Nc2ccc(C3=NCCN3)cc2)c1 returned TRPC6 act 14*, TRPC4 agonist inactive, TRPC4 PAM inactive, Kir21 inh 0, TRPC4 inh inactive and TRPC6 inhibitor inactive.
`O=C(Nc1ccc(Oc2ccccc2)nc1)C1CCN(Cc2ccccc2)CC1` gave TRPC6 act inactive, TRPC4 agonist inactive, TRPC4 PAM inactive, Kir21 inh -2.8, TRPC4 inh -6* and TRPC6 inhibitor inactive.

High-throughput results from PubChem.
